# Results reported in paper PMC3845662 (Analytical chemistry, 2013).
# “And” between values parts separate entries of the source, which are not always exact repeats. Equal entries are not always repeated.
# Columns and labels:
# Hsp70-Bag3 complex [1] = target: T1, Hsp70-Bag3 complex (Homo sapiens, UniProt P0DMV8); assay: CE-LIF screen / dose response for inhibition of the Hsp70-Bag3 interaction; assay type: binding; details: for classification from electropherogram (artifact): 20 μM compound; for hit in CE screen, reconfirmed with repurchased compound by DRC: primary screen 20 μM, repurchased compound dose response
# How it was run: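 Incubated ≥15 min at ambient temperature with dry-spotted compound; unlabelled Hsp70 as positive control. Coated capillary, 10 cm, 25 °C, pH 7.5 phosphate/Tween buffer, 500 V/cm. LIF bound/free peak-area ratio; screen hits ≥3 SD.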
# Hsp70 = details: cited from earlier work
# Hsp70-Bag3 complex [2] = target: T1, Hsp70-Bag3 complex; assay: Flow cytometry protein interaction assay; assay type: binding; details: for cross-test of CE hit by DRC in FCPIA: repurchased compound, dose response; for result in original FCPIA screen: single concentration 20 μM, hit = inhibition ≥ 3 SD from negative controls
# How it was run: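 Biotinylated Hsp70 was immobilised on streptavidin polystyrene beads for 1 h, then mixed with Alexa Fluor 488-labelled Bag3 (30 nM final) and compound or DMSO. Unlabelled Hsp70 served as positive control. After 15 min, median bead-associated fluorescence was read by flow cytometry. Screen used 20 μM; hits ≥3 SD from negative controls.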
# [3] = 0.5 μM Hsp70–488 and 0.5 μM Bag3
# T1 sequence (P0DMV8 whole entry, one chain of several): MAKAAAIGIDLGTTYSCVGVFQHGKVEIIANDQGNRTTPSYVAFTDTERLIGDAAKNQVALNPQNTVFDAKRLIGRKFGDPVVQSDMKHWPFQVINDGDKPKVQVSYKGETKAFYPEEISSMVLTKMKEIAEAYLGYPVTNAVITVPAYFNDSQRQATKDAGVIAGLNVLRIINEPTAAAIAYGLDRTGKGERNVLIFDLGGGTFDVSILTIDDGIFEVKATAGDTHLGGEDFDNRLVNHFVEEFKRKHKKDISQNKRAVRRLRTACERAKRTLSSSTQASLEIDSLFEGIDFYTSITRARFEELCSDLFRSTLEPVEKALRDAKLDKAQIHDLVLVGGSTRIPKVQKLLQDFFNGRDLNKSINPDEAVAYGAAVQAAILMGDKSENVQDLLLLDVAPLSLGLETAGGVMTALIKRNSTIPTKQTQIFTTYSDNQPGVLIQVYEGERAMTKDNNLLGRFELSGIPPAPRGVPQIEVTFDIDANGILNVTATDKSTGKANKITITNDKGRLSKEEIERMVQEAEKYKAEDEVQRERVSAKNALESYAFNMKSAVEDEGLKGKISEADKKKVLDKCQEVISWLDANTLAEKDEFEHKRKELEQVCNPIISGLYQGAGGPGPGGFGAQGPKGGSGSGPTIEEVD
Compound,classification from electropherogram (artifact) (Hsp70-Bag3 complex [1]; [3]),"hit in CE screen, reconfirmed with repurchased compound by DRC (Hsp70-Bag3 complex [1])",cross-test of CE hit by DRC in FCPIA (Hsp70-Bag3 complex [2]),result in original FCPIA screen (Hsp70-Bag3 complex [2]),further results
Oc1cc2c(cc1O)C1c3ccc(O)c(O)c3OCC1(O)C2 (centres unmarked) [haematoxylin],identified as an aggregator,–,–,–,–
O=C(O)CN(CC(=O)O)Cc1cc2c(cc1O)Oc1cc(O)c(CN(CC(=O)O)CC(=O)O)cc1C21OC(=O)c2ccccc21 [calcein],identified as a fluorescent compound that interferes with detection of free Hsp70–488,–,–,–,–
O=c1c(O)c(-c2cc(O)c(O)c(O)c2)oc2cc(O)cc(O)c12 [myricetin],–,found by CE,reconfirmed by FCPIA,missed in the original FCPIA screen,known modulator of Hsp70 (Hsp70): known modulators of Hsp70
CC1=C(O)C(=O)C=C2C1=CC=C1[C@@]2(C)CC[C@@]2(C)[C@@H]3C[C@](C)(C(=O)O)CC[C@]3(C)CC[C@]12C [celastrol],–,found by CE,reconfirmed by FCPIA,missed in the original FCPIA screen,–
O=C(O[C@@H]1Cc2c(O)cc(O)cc2O[C@@H]1c1cc(O)c(O)c(O)c1)c1cc(O)c(O)c(O)c1 [Epigallocatechin gallate],–,–,–,–,"classification from electropherogram (Hsp70-Bag3 complex [1]; 15 μM compound, 0.5 μM Hsp70–488 and 0.5 μM Bag3): confirmed PPI inhibitor"
unlabeled Hsp70: unlabeled recombinant human Hsp70 (HSPA1) used as competitor and positive control,–,–,–,–,IC50 (decrease of bound to free peak area ratio) (Hsp70-Bag3 complex [1]; 0.5 μM Hsp70–488 and 0.5 μM Bag3 with increasing unlabeled Hsp70): 0.240 ± 0.003 µM and 0.24 µM
